The values that follow come from ChEMBL document CHEMBL1149480, “Discovery of a novel series of inhibitors of human cytomegalovirus primase” (Bioorg Med Chem Lett, 2006).

Active and inactive are the calls of the source. The calls are words filed in the database; no cut-off is given here.

The subject of one experiment is Jurkat. The experiment in a line: Cytotoxicity against human Jurkat cells. The format is functional, cell-based. Put shortly:
(§1)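 HFF or Jurkat cells were seeded and compound added 3 h later. Alamar blue staining at 0, 24, 48 and 72 h, then a further 3 h incubation, with fluorescence read-out. IC50 is the concentration inhibiting cell growth by 50%.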

Experiment [1] deals with HFF. Description: Cytotoxicity against HFF cells. The conditions noted are these: Homo sapiens. The experiment is classed as functional, cell-based. The method in brief:
as §1

Experiment [2] has as its system Human betaherpesvirus 5. Description: Inhibition of human CMV growth by viral yield assay. The experiment is classed as functional. Put shortly: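 Viral yield: once CPE appeared, well supernatants were serially diluted 1:2 sixteen times and used to infect fresh HFF cells (10^4/well). Inoculum was removed after 1 h; cells were incubated 5–7 days until CPE. Yield was quantified and IC99.9 taken as the drug concentration giving 99.9% inhibition of replication.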

For experiment [3], the system named is Human betaherpesvirus 5. Description: Inhibition of human CMV growth by plaque reduction assay. The experiment is classed as functional. Put shortly: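 Plaques counted after 10-day incubation of 10^5 cells infected with 1000 pfu of wild-type, clinical-isolate or resistant virus; IC99.9 is the drug amount inhibiting plaque formation by 99.9%.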
The subject of a further experiment is Human alphaherpesvirus 1. Description: Antiviral activity against HSV. The experiment is classed as functional, organism-based.
Another experiment has as its system Human gammaherpesvirus 4. Description: Antiviral activity against EBV. The format is functional, organism-based.
The test system of experiment [4] is Human immunodeficiency virus. Description: Antiviral activity against HIV. The format is functional, organism-based.
The next experiment deals with Human betaherpesvirus 6. Description: Antiviral activity against HHV6. The experiment is classed as functional, organism-based.
Another experiment relates to Murid betaherpesvirus 2. Description: Antiviral activity against rat CMV. The format is functional, organism-based.
The next experiment deals with Caviid betaherpesvirus 2. Description: Antiviral activity against guinea pig CMV. The experiment is classed as functional, organism-based.
The next experiment concerns Murid betaherpesvirus 1. The experiment in a line: Antiviral activity against mouse CMV. The experiment is classed as functional, organism-based.
Experiment [5] can be described thus: Ratio of antiviral activity against human CMV to rhesus CMV. The format is functional, Cercopithecine herpesvirus 8.
Experiment [6] has as its system HFF. The experiment in a line: Antiviral activity against human CMV by luciferase reporter gene assay in HFF cells. The experiment is classed as functional, cell-based. Put shortly:
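HFF cells (10^4/well) were rested 2 h, then infected with rhCMVLuc at MOI 1 pfu/cell. Inoculum was removed after 1 h and drug added (0.005–5 µM or 0.05–50 µM) for 48 h at 37 °C. Luciferase was read with Mg(OAc)2, 30 mM Tricine pH 7.8 and 200 µM EDTA. IC50 is 50% inhibition of hCMV DNA replication.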
Background: In a reporter assay the amount or activity of a reporter protein is the signal.

For experiment [7], the system named is HFF. Description: Antiviral activity against human CMV by dot blot assay in HFF cells. The experiment is classed as functional, cell-based. Put shortly: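 Dot blot DNA replication readout. HFF cells were seeded at 2 × 10^4 cells/well and infected with rhCMVLuc, clinical isolates or wild-type virus, then incubated 72 h with drug. Cells were lysed in 0.4 N NaOH, 0.5 M EDTA, applied to membrane by microfiltration and UV-crosslinked. DNA was hybridized to a hCMV-specific 32P probe and detected by phosphorimaging.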

The test system of experiment [8] is DNA primase UL70 (Human cytomegalovirus). Description: Binding affinity to human CMV UL70 primase by immunoprecipitation assay. The conditions noted are these: Human betaherpesvirus 5; tested as the 3H-labelled form.

A word on the IC50: it is the concentration needed to halve the response being measured.

With `Cc1nc(N(C)Cc2ccccc2)nc(-n2ccnc2C)c1[N+](=O)[O-]`, the IC50 in the experiment with Jurkat is 25000 nM; in the experiment on HFF [1] it was more than 100000 nM; in the experiment on HFF [6] it was 39 nM; with HFF [7] it was 61 nM. Moreover, the IC100 amounted to 0.2 µM in the experiment with Human betaherpesvirus 5 [2] and 0.5 µM with Human betaherpesvirus 5 [3]. In addition, the outcome (in the experiment with Human alphaherpesvirus 1; with Human gammaherpesvirus 4; in [4]; in the experiment with Human betaherpesvirus 6; with Murid betaherpesvirus 2; with Caviid betaherpesvirus 2) was inactive. Further, the result with Murid betaherpesvirus 1 was inactive. Besides, in experiment [5], the Selectivity ratio entry is recorded as “>=10”.
Consider `Cc1nc(NC2CCc3ccccc32)nc(-n2ccnc2C)c1[N+](=O)[O-]` (stereo not drawn), for which the IC50 was 100000 nM in the experiment on Jurkat, more than 100000 nM in the experiment on HFF [1] and 53 nM with HFF [7]. The IC100 with Human betaherpesvirus 5 [2] was 0.1 µM; with Human betaherpesvirus 5 [3] it was 0.5 µM. Moreover, the outcome (with Human alphaherpesvirus 1; in the experiment on Human gammaherpesvirus 4; in [4]; in the experiment with Human betaherpesvirus 6; with Murid betaherpesvirus 2; in the experiment on Caviid betaherpesvirus 2) was inactive. Also, in the experiment on Murid betaherpesvirus 1, the result was inactive. Besides, in experiment [5], the Selectivity ratio result is “>=10”.
Consider `CCc1nc(N(C)Cc2ccccc2)nc(-n2ccnc2C)c1[N+](=O)[O-]`, for which the result (with Human alphaherpesvirus 1; with Human alphaherpesvirus 1 (tested as the 3H-labelled form); in the experiment on Human gammaherpesvirus 4; with Human gammaherpesvirus 4 (tested as the 3H-labelled form); in experiment [4]; in experiment [4] (tested as the 3H-labelled form)) was inactive. For the same compound, the result with Human betaherpesvirus 6, in the experiment on Human betaherpesvirus 6 (tested as the 3H-labelled form), in the experiment on Murid betaherpesvirus 2, in the experiment on Murid betaherpesvirus 2 (tested as the 3H-labelled form), in the experiment with Caviid betaherpesvirus 2 and in the experiment with Caviid betaherpesvirus 2 (tested as the 3H-labelled form) was inactive. The result in the experiment on Murid betaherpesvirus 1 and with Murid betaherpesvirus 1 (tested as the 3H-labelled form) was inactive. Moreover, the Selectivity ratio entry in [5] was “>=10”. The compound also displayed a half-maximal inhibitory concentration (IC50) in the experiment with HFF [6] of 170 nM. Also, the outcome in [8] was Active.
As to `Cc1nc(N(C)c2ccccc2)nc(-n2ccnc2C)c1[N+](=O)[O-]`, the 50% inhibitory concentration (IC50) in the experiment with Jurkat was 80000 nM; with HFF [1], 100000 nM; in the experiment with HFF [6], 550 nM; in the experiment on HFF [7], 300 nM. The values for the IC100 in the experiment with Human betaherpesvirus 5 [2] and in the experiment on Human betaherpesvirus 5 [3] were 2 µM and 2.5 µM, respectively. Moreover, the outcome (in the experiment with Human alphaherpesvirus 1; in the experiment with Human gammaherpesvirus 4; in experiment [4]; in the experiment with Human betaherpesvirus 6; with Murid betaherpesvirus 2; in the experiment on Caviid betaherpesvirus 2) was inactive. Besides, the result with Murid betaherpesvirus 1 was inactive. The Selectivity ratio result in experiment [5] is listed as “>=10”.
